Measured values from ChEMBL document CHEMBL1153056, “Identification of MK-1925: a selective, orally active and brain-penetrable opioid receptor-like 1 (ORL1) antagonist” (Bioorg Med Chem Lett, 2009).
Values belong to the compound of their own block, whether it stands above or below them.

Columns and labels:
Nociceptin receptor [1] = target: T1, Nociceptin receptor (Homo sapiens, UniProt P41146); assay: Displacement of [125I]Tyr14-NC/OFQ from ORL1 receptor
[2] = Distribution coefficient, log D at pH 7.4 by shake-flask method; format: physicochemical; conditions: octanol/water
Nociceptin receptor [3] = target: T1, Nociceptin receptor; assay: Antagonist activity at ORL1 receptor by [35S]GTPgammaS binding assay; format: functional
[4] = Metabolic stability in cryopreserved human hepatocytes after 30 mins; format: ADME, cell-based, Hepatocyte; conditions: read-out: Stability
[5] = Oral bioavailability in rat at 3 mg/kg; format: ADME, organism-based; conditions: in vivo
Procedure, shortened: (§1)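 PK run with a 3 mg/kg oral dose and a 1 mg/kg IV dose; values are the mean of n = 3 animals.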

Mus musculus [6] = assay: Reversal of ORL1 agonist-induced locomotor activity in mouse at 3 mg/kg, po after 60 mins; format: functional
Procedure, shortened: (§2)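 Mice dosed orally; ORL1 agonist then given to reduce locomotor activity, with activity monitored for 60 min. Result expressed as % reversal of the agonist-induced reduction in locomotor activity.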

[7] = target: Voltage-gated inwardly rectifying potassium channel KCNH2 (Homo sapiens, UniProt Q12809); assay: Displacement of [35S]MK499 from human ERG expressed in HEK293 cells overexpressing Ikr channel protein; format: cell-based
Chain of Voltage-gated inwardly rectifying potassium channel KCNH2 (Q12809 whole entry): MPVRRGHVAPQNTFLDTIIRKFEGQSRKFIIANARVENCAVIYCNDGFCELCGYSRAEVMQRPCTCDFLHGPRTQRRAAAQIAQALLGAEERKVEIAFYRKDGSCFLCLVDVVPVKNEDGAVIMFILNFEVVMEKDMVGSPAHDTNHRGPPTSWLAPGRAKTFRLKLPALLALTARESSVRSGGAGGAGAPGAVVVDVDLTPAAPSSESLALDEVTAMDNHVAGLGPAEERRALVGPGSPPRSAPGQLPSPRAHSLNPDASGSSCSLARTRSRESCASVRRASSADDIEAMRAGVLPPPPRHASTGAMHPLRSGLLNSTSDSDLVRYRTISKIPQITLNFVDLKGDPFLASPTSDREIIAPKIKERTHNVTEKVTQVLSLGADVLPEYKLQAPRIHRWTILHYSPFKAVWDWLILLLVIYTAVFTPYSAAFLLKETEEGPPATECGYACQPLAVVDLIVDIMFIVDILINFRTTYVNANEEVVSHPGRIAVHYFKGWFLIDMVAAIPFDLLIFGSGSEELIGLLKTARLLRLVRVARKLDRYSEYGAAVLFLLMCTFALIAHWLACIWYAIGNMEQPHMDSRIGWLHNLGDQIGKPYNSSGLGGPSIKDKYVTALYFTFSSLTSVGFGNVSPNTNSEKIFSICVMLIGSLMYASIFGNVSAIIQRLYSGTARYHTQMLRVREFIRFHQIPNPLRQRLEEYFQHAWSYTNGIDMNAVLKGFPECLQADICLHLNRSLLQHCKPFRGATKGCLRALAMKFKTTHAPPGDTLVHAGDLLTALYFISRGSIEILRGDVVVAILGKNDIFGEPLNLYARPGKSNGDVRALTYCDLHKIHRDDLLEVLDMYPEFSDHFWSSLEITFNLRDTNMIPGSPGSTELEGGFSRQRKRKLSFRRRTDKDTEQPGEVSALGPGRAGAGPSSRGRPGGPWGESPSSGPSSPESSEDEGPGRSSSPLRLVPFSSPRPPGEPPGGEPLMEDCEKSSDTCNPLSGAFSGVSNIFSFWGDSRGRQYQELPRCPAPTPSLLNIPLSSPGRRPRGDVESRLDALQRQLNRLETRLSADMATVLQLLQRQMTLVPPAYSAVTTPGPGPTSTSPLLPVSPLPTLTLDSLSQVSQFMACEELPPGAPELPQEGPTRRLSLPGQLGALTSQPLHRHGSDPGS
Procedure, shortened: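 Membranes from HEK 293 cells stably transfected with the hERG gene and expressing the I_Kr channel protein; [³⁵S]-radiolabeled MK499 displaced.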

Mus musculus [8] = assay: Plasma concentration in mouse at 3 mg/kg, po; format: ADME, organism-based; design: dose 3 mg/kg, route oral; conditions: in vivo
Procedure, shortened: (§3)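 Mice dosed orally at 3, 10 or 30 mg/kg. Plasma and brain were sampled 60 min after dosing. Brain level is given as nmol/g brain, and the brain/plasma ratio was derived.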

[9] = Cmax in dog at 3 mg/kg, po; format: ADME, organism-based, Canis lupus familiaris; design: dose 3 mg/kg, route oral; conditions: in vivo; procedure, shortened: as §1
[10] = Cmax in anesthetized dog at 10 mg/kg; format: ADME, organism-based, Canis lupus familiaris; design: dose 10 mg/kg; conditions: in vivo
[11] = Inhibition of choline transporter
[12] = Ratio of drug level in brain to plasma in mouse at 10 mg/kg, po after 60 mins; format: ADME, organism-based; design: dose 10 mg/kg, route oral
Procedure, shortened: (§4)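 Mice received single oral doses (3, 10 or 30 mg/kg). Plasma and brain levels were taken 60 min after dosing. Brain levels were expressed as nmol/g brain, and the b/p ratio was brain level over plasma level.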

[13] = Oral bioavailability in dog at 3 mg/kg; format: ADME, organism-based, Canis lupus familiaris; conditions: in vivo; procedure, shortened: as §1
Brain [14] = assay: Drug level in mouse brain assessed per gram of tissue at 30 mg/kg, po after 60 mins; format: ADME, organism-based; design: dose 30 mg/kg, route oral; conditions: in vivo, 1 h; procedure, shortened: as §3
[15] = Volume of distribution at steady state in dog at 1 mg/kg, iv; format: ADME, organism-based, Canis lupus familiaris; design: dose 1 mg/kg, route intravenous; conditions: in vivo, read-out: Vdss; procedure, shortened: as §1
Brain [16] = assay: Drug level in mouse brain assessed per gram of tissue at 3 mg/kg, po after 60 mins; format: ADME, organism-based; design: dose 3 mg/kg, route oral; conditions: in vivo, 1 h; procedure, shortened: as §3
Mus musculus [17] = assay: Plasma concentration in mouse at 10 mg/kg, po; format: ADME, organism-based; design: dose 10 mg/kg, route oral; conditions: in vivo; procedure, shortened: as §3
[18] = target: Kappa-type opioid receptor (Homo sapiens, UniProt P41145); assay: Displacement of [3H]U69593 from human cloned kappa opioid receptor expressed in CHO cells; format: cell-based
Chain of Kappa-type opioid receptor (P41145 whole entry): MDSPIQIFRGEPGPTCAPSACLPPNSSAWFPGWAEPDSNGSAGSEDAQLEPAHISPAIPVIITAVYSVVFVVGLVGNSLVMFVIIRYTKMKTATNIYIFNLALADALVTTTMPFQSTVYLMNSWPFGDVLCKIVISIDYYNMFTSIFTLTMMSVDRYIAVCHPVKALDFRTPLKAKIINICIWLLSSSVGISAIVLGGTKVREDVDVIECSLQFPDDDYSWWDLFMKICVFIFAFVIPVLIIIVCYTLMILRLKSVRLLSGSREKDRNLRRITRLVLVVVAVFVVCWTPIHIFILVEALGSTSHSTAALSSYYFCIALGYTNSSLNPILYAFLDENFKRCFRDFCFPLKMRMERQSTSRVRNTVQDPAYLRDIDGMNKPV

[19] = Plasma clearance in rat at 1 mg/kg, iv; format: ADME, organism-based; design: dose 1 mg/kg, route intravenous; procedure, shortened: as §1
[20] = Half life in rat at 3 mg/kg, po; format: ADME, organism-based; design: dose 3 mg/kg, route oral; conditions: in vivo; procedure, shortened: as §1
[21] = AUC (0 to infinity) in rat at 3 mg/kg, po; format: ADME, organism-based; design: time infinity, dose 3 mg/kg, route oral; conditions: plasma; procedure, shortened: as §1
[22] = Ratio of drug level in brain to plasma in mouse at 3 mg/kg, po after 60 mins; format: ADME, organism-based; design: dose 3 mg/kg, route oral; procedure, shortened: as §4
Mu-type opioid receptor = Mu-type opioid receptor (Homo sapiens, UniProt P35372); assay: Displacement of [3H]diprenorphin from human cloned mu opioid receptor expressed in CHO cells; format: cell-based
Chain of Mu-type opioid receptor (P35372 whole entry): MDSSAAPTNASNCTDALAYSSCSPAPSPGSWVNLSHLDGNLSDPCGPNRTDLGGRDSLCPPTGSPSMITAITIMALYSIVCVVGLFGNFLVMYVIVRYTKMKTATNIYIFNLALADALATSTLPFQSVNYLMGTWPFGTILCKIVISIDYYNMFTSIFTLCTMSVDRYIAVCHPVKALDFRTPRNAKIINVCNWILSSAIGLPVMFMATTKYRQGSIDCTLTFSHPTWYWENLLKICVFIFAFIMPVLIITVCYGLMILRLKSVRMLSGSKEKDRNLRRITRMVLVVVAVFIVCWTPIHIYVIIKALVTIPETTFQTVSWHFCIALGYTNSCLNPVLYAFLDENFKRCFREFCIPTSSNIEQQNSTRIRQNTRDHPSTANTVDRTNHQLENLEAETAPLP

[23] = Half life in dog at 3 mg/kg, po; format: ADME, organism-based, Canis lupus familiaris; design: dose 3 mg/kg, route oral; conditions: in vivo; procedure, shortened: as §1
[24] = Ratio of drug level in brain to plasma in mouse at 30 mg/kg, po after 60 mins; format: ADME, organism-based; design: dose 30 mg/kg, route oral; procedure, shortened: as §4
Brain [25] = assay: Drug level in mouse brain assessed per gram of tissue at 10 mg/kg, po after 60 mins; format: ADME, organism-based; design: dose 10 mg/kg, route oral; conditions: in vivo, 1 h; procedure, shortened: as §3
Mus musculus [26] = assay: Reversal of ORL1 agonist-induced locomotor activity in po dosed mouse after 60 mins; format: functional, organism-based
Procedure, shortened: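 Mice received oral doses of 3, 10 or 30 mg/kg against the locomotor-activity reduction produced by an ORL1 agonist, measured over 60 min. Results are expressed as % reversal of the agonist response.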

[27] = Volume of distribution at steady state in rat at 1 mg/kg, iv; format: ADME, organism-based; design: dose 1 mg/kg, route intravenous; conditions: in vivo, read-out: Vdss; procedure, shortened: as §1
Mus musculus [28] = assay: Reversal of ORL1 agonist-induced locomotor activity in mouse at 10 mg/kg, po after 60 mins; format: functional; procedure, shortened: as §2
[29] = Inhibition of choline transporter at 10 uM
Mus musculus [30] = assay: Reversal of ORL1 agonist-induced locomotor activity in mouse at 30 mg/kg, po after 60 mins; format: functional; procedure, shortened: as §2
[31] = AUC (0 to infinity) in dog at 3 mg/kg, po; format: ADME, organism-based, Canis lupus familiaris; design: dose 3 mg/kg, route oral, time infinity; conditions: plasma; procedure, shortened: as §1
[32] = target: Delta-type opioid receptor (Homo sapiens, UniProt P41143); assay: Displacement of [3H]naltrindole from human cloned delta opioid receptor expressed in CHO cells; format: cell-based
Chain of Delta-type opioid receptor (P41143 whole entry): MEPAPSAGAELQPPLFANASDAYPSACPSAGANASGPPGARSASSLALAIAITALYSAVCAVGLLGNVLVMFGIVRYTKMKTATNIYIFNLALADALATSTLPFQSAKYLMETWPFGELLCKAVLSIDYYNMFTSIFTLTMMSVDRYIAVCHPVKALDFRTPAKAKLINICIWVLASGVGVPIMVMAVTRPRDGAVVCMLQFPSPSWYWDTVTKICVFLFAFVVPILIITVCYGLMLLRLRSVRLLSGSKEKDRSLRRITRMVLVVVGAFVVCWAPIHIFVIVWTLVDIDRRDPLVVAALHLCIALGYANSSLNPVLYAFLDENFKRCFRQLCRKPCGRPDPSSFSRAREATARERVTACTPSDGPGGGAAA

[33] = Cmax in rat at 3 mg/kg, po; format: ADME, organism-based; design: dose 3 mg/kg, route oral; conditions: in vivo; procedure, shortened: as §1
[34] = Plasma clearance in dog at 1 mg/kg, iv; format: ADME, organism-based, Canis lupus familiaris; design: dose 1 mg/kg, route intravenous; procedure, shortened: as §1
Canis familiaris = assay: Toxicity in anesthetized dog assessed as adverse effect up to 10 mg/kg; format: organism-based, Canis lupus familiaris; design: dose 10 mg/kg; conditions: in vivo
Mus musculus [35] = assay: Plasma concentration in mouse at 30 mg/kg, po; format: ADME, organism-based; design: dose 30 mg/kg, route oral; conditions: in vivo; procedure, shortened: as §3

T1 sequence (P41146 whole entry): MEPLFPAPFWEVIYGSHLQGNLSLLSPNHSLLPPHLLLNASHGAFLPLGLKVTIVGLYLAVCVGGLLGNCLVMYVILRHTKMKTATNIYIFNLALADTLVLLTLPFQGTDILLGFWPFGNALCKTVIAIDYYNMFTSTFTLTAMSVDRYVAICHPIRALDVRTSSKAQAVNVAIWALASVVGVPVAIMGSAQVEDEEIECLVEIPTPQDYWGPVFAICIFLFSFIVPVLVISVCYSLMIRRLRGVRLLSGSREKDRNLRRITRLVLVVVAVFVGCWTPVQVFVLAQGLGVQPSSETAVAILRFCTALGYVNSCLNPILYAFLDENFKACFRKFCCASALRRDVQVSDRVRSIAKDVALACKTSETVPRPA

IC50 (Nociceptin receptor [1]): 17 nM
SMILES: Cc1c(CN[C@H]2CC[C@@H](F)C2)nn(C)c1-c1cc(F)cc(Cl)c1

IC50 (Nociceptin receptor [1]): 15 nM
logD [2]: 1.3
SMILES: Cc1c(CN[C@H]2CC[C@@H](F)C2)nn(CCO)c1-c1cc(F)cc(F)c1

IC50 (Nociceptin receptor [3]): 2.5 nM
IC50 (Nociceptin receptor [1]): 3.1 nM
remaining at 0.5 h [4]: 56%
logD [2]: 1.9
SMILES: Cc1c(CN[C@H]2CC[C@@H](F)C2)nn(C)c1-c1cc(F)cc(F)c1

IC50 (Nociceptin receptor [3]): 2.5 nM
IC50 (Nociceptin receptor [1]): 9.3 nM
remaining at 0.5 h [4]: 40%
SMILES: Cn1nc(CN[C@H]2CC[C@@H](F)C2)c(Cl)c1-c1cc(F)cc(F)c1

IC50 (Nociceptin receptor [3]): 1 nM
IC50 (Nociceptin receptor [1]): 1.4 nM
remaining at 0.5 h [4]: 39%
SMILES: COCc1c(CN[C@H]2CC[C@@H](F)C2)nn(C)c1-c1cc(F)cc(F)c1

The next lines start with the compound.

SMILES: Cc1c(CN[C@H]2CC[C@@H](F)C2)nn(CCS(C)(=O)=O)c1-c1cc(F)cc(F)c1
IC50 (Nociceptin receptor [1]): 33 nM
logD [2]: < 1

SMILES: CC(=O)Cn1nc(CN[C@H]2CC[C@@H](F)C2)c(C)c1-c1cc(F)cc(F)c1
IC50 (Nociceptin receptor [1]): 12 nM
logD [2]: 1.4

SMILES: Cc1ncc(-c2c(C)c(CN[C@H]3CC[C@@H](F)C3)nn2C)cc1F
IC50 (Nociceptin receptor [3]): 2.2 nM
IC50 (Nociceptin receptor [1]): 4.3 nM
remaining at 0.5 h [4]: 25%

SMILES: Cc1c(CN[C@H]2CC[C@@H](F)C2)nn(C)c1-c1cc(F)cc(C(F)(F)F)c1
IC50 (Nociceptin receptor [1]): 210 nM

SMILES: Cc1c(CN[C@H]2CC[C@@H](F)C2)nn(CCC#N)c1-c1cc(F)cc(F)c1
bioavailability [5]: 21%
Activity (Mus musculus [6]): 17%
IC50 [7]: 9500 nM
concentration (Mus musculus [8]): 16 nM
Cmax [9]: 2600 nM
Cmax [10]: 9700 nM
IC50 [11]: 3700 nM
Kp at 1 h [12]: 1.62
bioavailability [13]: 62%
Drug uptake (Brain [14]): 3.02 nmol/g
Vd [15]: 3.5 L/kg
Drug uptake (Brain [16]): 0.035 nmol/g
concentration (Mus musculus [17]): 315 nM
IC50 [18]: 9800 nM
clearance [19]: 83 mL/min/kg
half-life [20]: 0.7 h
AUC(0-inf) [21]: 0.3 µM·h
Kp at 1 h [22]: 3.42
remaining at 0.5 h [4]: 77%
IC50 (Mu-type opioid receptor): > 10000 nM
half-life [23]: 2.8 h
Kp at 1 h [24]: 1.84
Drug uptake (Brain [25]): 0.516 nmol/g
Activity (Mus musculus [26]): Dose-dependent effect
Vd [27]: 5.2 L/kg
Activity (Mus musculus [28]): 81%
inhibition [29]: 50%
Activity (Mus musculus [30]): 112%
AUC(0-inf) [31]: 1.3 µM·h
IC50 [32]: > 10000 nM
Cmax [33]: 400 nM
clearance [34]: 37 mL/min/kg
logD [2]: 1.5
Activity (Canis familiaris): Non-toxic
concentration (Mus musculus [35]): 1630 nM

SMILES: CCn1nc(CN[C@H]2CC[C@@H](F)C2)c(C)c1-c1cnc(C)c(F)c1
IC50 (Nociceptin receptor [3]): 0.61 nM
IC50 (Nociceptin receptor [1]): 2 nM

SMILES: Cc1ncc(-c2c(C)c(CN[C@H]3CC[C@@H](F)C3)nn2-c2ncccc2Cl)cc1F
bioavailability [5]: 3.2%
remaining at 0.5 h [4]: 39%

SMILES: Cc1c(CN[C@H]2CC[C@@H](F)C2)nn(C)c1-c1cc(F)c(F)c(F)c1
IC50 (Nociceptin receptor [3]): 13 nM
IC50 (Nociceptin receptor [1]): 15 nM

SMILES: Cc1c(CN[C@H]2CC[C@@H](F)C2)nn(C)c1-c1ccc(F)c(F)c1
IC50 (Nociceptin receptor [3]): 6.5 nM
IC50 (Nociceptin receptor [1]): 6.4 nM

SMILES: Cc1ncc(-c2[nH]nc(CN[C@H]3CC[C@@H](F)C3)c2C)cc1F
IC50 (Nociceptin receptor [3]): 7.8 nM
IC50 (Nociceptin receptor [1]): 9.9 nM
remaining at 0.5 h [4]: 21%
